Legend:
Type in all cases: functional
OVCAR-8 = assay: Cytotoxicity against human OVCAR8 cells assessed as cell growth at 50 uM by SRB assay; details: read-out: Activity
A498 = assay: Cytotoxicity against human A498 cells assessed as cell growth at 50 uM by SRB assay; details: read-out: Activity
UO-31 = assay: Cytotoxicity against human UO31 cells assessed as cell growth at 50 uM by SRB assay; details: read-out: Activity
PC-3 [1] = assay: Cytotoxicity against human PC3 cells assessed as cell growth at 50 uM by SRB assay; details: read-out: Activity
DU-145 [2] = assay: Cytotoxicity against human DU145 cells assessed as cell growth at 50 uM by SRB assay; details: read-out: Activity
Summary of the method: (§1)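 Measured in the NCI-60 human tumour cell line panel using five-dose testing. Growth was recorded at each dose for each cell line, and a GI50 was derived for each line.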

BT-549 = assay: Cytotoxicity against human BT549 cells assessed as cell growth at 50 uM by SRB assay; details: read-out: Activity
HOP-62 [3] = assay: Cytotoxicity against human HOP62 cells by SRB assay; summary of the method: as §1
HCT-15 = assay: Cytotoxicity against human HCT15 cells by SRB assay; summary of the method: as §1
786-0 [4] = assay: Cytotoxicity against human 786-0 cells by SRB assay
DU-145 [5] = assay: Cytotoxicity against human DU145 cells by SRB assay; summary of the method: as §1
HOP-62 [6] = assay: Cytotoxicity against human HOP62 cells assessed as cell growth at 0.005 uM by SRB assay; details: read-out: Activity; summary of the method: as §1
COLO 205 = assay: Cytotoxicity against human COLO205 cells assessed as cell growth at 0.005 uM by SRB assay; details: read-out: Activity
SF-268 = assay: Cytotoxicity against human SF268 cells assessed as cell growth at 0.005 uM by SRB assay; details: read-out: Activity
MDA-MB-435 [7] = assay: Cytotoxicity against human MDA-MB-435 cells assessed as cell growth at 0.005 uM by SRB assay; details: read-out: Activity
CAKI-1 = assay: Cytotoxicity against human Caki1 cells assessed as cell growth at 0.005 uM by SRB assay; details: read-out: Activity
[8] = Cytotoxicity against human Hs578T cells assessed as cell growth at 0.005 uM by SRB assay; details: Hs-578T, read-out: Activity; summary of the method: as §1
SW-620 = assay: Cytotoxicity against human SW620 cells assessed as cell growth at 0.05 uM by SRB assay; details: read-out: Activity
MDA-MB-435 [9] = assay: Cytotoxicity against human MDA-MB-435 cells assessed as cell growth at 0.05 uM by SRB assay; details: read-out: Activity
SK-MEL-5 = assay: Cytotoxicity against human SK-MEL-5 cells assessed as cell growth at 0.05 uM by SRB assay; details: read-out: Activity
UACC-257 = assay: Cytotoxicity against human UACC257 cells assessed as cell growth at 0.05 uM by SRB assay; details: read-out: Activity
UACC-62 = assay: Cytotoxicity against human UACC62 cells assessed as cell growth at 0.05 uM by SRB assay; details: read-out: Activity
IGROV-1 [10] = assay: Cytotoxicity against human IGROV1 cells assessed as cell growth at 0.05 uM by SRB assay; details: read-out: Activity; summary of the method: as §1
OVCAR-3 = assay: Cytotoxicity against human OVCAR3 cells assessed as cell growth at 0.05 uM by SRB assay; details: read-out: Activity
OVCAR-5 = assay: Cytotoxicity against human OVCAR5 cells assessed as cell growth at 0.05 uM by SRB assay; details: read-out: Activity
RXF 393 = assay: Cytotoxicity against human RXF393 cells assessed as cell growth at 0.05 uM by SRB assay; details: read-out: Activity
SN12C = assay: Cytotoxicity against human SN12C cells assessed as cell growth at 0.05 uM by SRB assay; details: read-out: Activity
MDA-MB-231 = assay: Cytotoxicity against human MDA-MB-231/ATCC cells assessed as cell growth at 0.05 uM by SRB assay; details: read-out: Activity
NCI-H226 = assay: Cytotoxicity against human NCI-H226 cells assessed as cell growth at 0.5 uM by SRB assay; details: read-out: Activity
HCC 2998 = assay: Cytotoxicity against human HCC2998 cells assessed as cell growth at 0.5 uM by SRB assay; details: read-out: Activity; summary of the method: as §1
SNB-19 = assay: Cytotoxicity against human SNB19 cells assessed as cell growth at 0.5 uM by SRB assay; details: read-out: Activity
SK-MEL-2 = assay: Cytotoxicity against human SK-MEL-2 cells assessed as cell growth at 0.5 uM by SRB assay; details: read-out: Activity
SK-MEL-28 [11] = assay: Cytotoxicity against human SK-MEL-28 cells assessed as cell growth at 0.5 uM by SRB assay; details: read-out: Activity
OVCAR-4 = assay: Cytotoxicity against human OVCAR4 cells assessed as cell growth at 0.5 uM by SRB assay; details: read-out: Activity
HL-60(TB) = assay: Cytotoxicity against human HL-60(TB) cells assessed as cell growth at 5 uM by SRB assay; details: read-out: Activity; summary of the method: as §1
MOLT-4 = assay: Cytotoxicity against human MOLT4 cells assessed as cell growth at 5 uM by SRB assay; details: read-out: Activity
NCI-H522 = assay: Cytotoxicity against human NCI-H522 cells assessed as cell growth at 5 uM by SRB assay; details: read-out: Activity
SF-539 = assay: Cytotoxicity against human SF539 cells assessed as cell growth at 5 uM by SRB assay; details: read-out: Activity
U-251 = assay: Cytotoxicity against human U251 cells assessed as cell growth at 5 uM by SRB assay; details: read-out: Activity
SK-MEL-28 [12] = assay: Cytotoxicity against human SK-MEL-28 cells assessed as cell growth at 5 uM by SRB assay; details: read-out: Activity
IGROV-1 [13] = assay: Cytotoxicity against human IGROV1 cells assessed as cell growth at 5 uM by SRB assay; details: read-out: Activity
786-0 [14] = assay: Cytotoxicity against human 786-0 cells assessed as cell growth at 5 uM by SRB assay; details: read-out: Activity
PC-3 [15] = assay: Cytotoxicity against human PC3 cells assessed as cell growth at 5 uM by SRB assay; details: read-out: Activity
[16] = Cytotoxicity against human Hs578T cells assessed as cell growth at 5 uM by SRB assay; details: Hs-578T, read-out: Activity; summary of the method: as §1
CCRF-CEM = assay: Cytotoxicity against human CCRF-CEM cells assessed as cell growth at 50 uM by SRB assay; details: read-out: Activity
[17] = read-out: LC50 (the source's name)
[18] = read-out: pLC50 (the source's name) (converted)

`COc1cc([C@@H]2c3cc4c(cc3[C@@H](NC(=O)CN3CCN(CCCCCCCCCCN5CCN(CC(=O)N[C@@H]6c7cc8c(cc7[C@@H](c7cc(OC)c(O)c(OC)c7)[C@H]7C(=O)OC[C@@H]76)OCO8)CC5)CC3)[C@H]3COC(=O)[C@H]23)OCO4)cc(OC)c1O` gave a growth at 50 µM (OVCAR-8) of -19%, a growth at 50 µM (A498) of -97% and a growth at 50 µM (UO-31) of -100%. It also gave a growth at 50 µM (PC-3 [1]) of -51%, a growth at 50 µM (DU-145 [2]) of -100% and a growth at 50 µM (BT-549) of -26%. The GI50 (HOP-62 [3]; read-out: GI50) was 0.0438 µM, the TGI (HOP-62 [3]; read-out: TGI) was 0.863 µM and the GI50 (HOP-62 [3]; read-out: pGI50 (converted)) was 0.0437 µM. For the same molecule, the TGI (HOP-62 [3]; read-out: pTGI (converted)) was 0.871 µM, the GI50 (HCT-15; read-out: GI50) was 0.359 µM and the CC50 (HCT-15; [17]) was 3.39 µM. The TGI (HCT-15; read-out: TGI) was 1.24 µM, the GI50 (HCT-15; read-out: pGI50 (converted)) was 0.363 µM and the CC50 (HCT-15; [18]) was 3.39 µM. For the same molecule, the TGI (HCT-15; read-out: pTGI (converted)) was 1.23 µM, the GI50 (786-0 [4]; read-out: GI50) was 0.209 µM and the CC50 (786-0 [4]; [17]) was 18.7 µM. It also gave a TGI (786-0 [4]; read-out: TGI) of 2.34 µM, a GI50 (786-0 [4]; read-out: pGI50 (converted)) of 0.209 µM and a CC50 (786-0 [4]; [18]) of 18.6 µM. The TGI (786-0 [4]; read-out: pTGI (converted)) was 2.34 µM, the GI50 (DU-145 [5]; read-out: GI50) was 0.153 µM and the CC50 (DU-145 [5]; [17]) was 14.6 µM. It also gave a TGI (DU-145 [5]; read-out: TGI) of 2.89 µM, a GI50 (DU-145 [5]; read-out: pGI50 (converted)) of 0.151 µM and a CC50 (DU-145 [5]; [18]) of 14.5 µM. The TGI (DU-145 [5]; read-out: pTGI (converted)) was 2.88 µM, the growth at 0.005 µM (HOP-62 [6]) was 88% and the growth at 0.005 µM (COLO 205) was 90%. For the same molecule, the growth at 0.005 µM (SF-268) was 97%, the growth at 0.005 µM (MDA-MB-435 [7]) was 96% and the growth at 0.005 µM (CAKI-1) was 93%. The growth at 0.005 µM [8] was 94%, the growth at 0.05 µM (SW-620) was 75% and the growth at 0.05 µM (MDA-MB-435 [9]) was 87%. For the same molecule, the growth at 0.05 µM (SK-MEL-5) was 96%, the growth at 0.05 µM (UACC-257) was 97% and the growth at 0.05 µM (UACC-62) was 90%. The growth at 0.05 µM (IGROV-1 [10]) was 83%, the growth at 0.05 µM (OVCAR-3) was 73% and the growth at 0.05 µM (OVCAR-5) was 83%. For the same molecule, the growth at 0.05 µM (RXF 393) was 84%, the growth at 0.05 µM (SN12C) was 80% and the growth at 0.05 µM (MDA-MB-231) was 92%. The growth at 0.5 µM (NCI-H226) was 49%, the growth at 0.5 µM (HCC 2998) was 61% and the growth at 0.5 µM (SNB-19) was 42%. The growth at 0.5 µM (SK-MEL-2) was 74%, the growth at 0.5 µM (SK-MEL-28 [11]) was 138% and the growth at 0.5 µM (OVCAR-4) was 77%. For the same molecule, the growth at 5 µM (HL-60(TB)) was -44%, the growth at 5 µM (MOLT-4) was -46% and the growth at 5 µM (NCI-H522) was -54%. The growth at 5 µM (SF-539) was -88%, the growth at 5 µM (U-251) was 9% and the growth at 5 µM (SK-MEL-28 [12]) was 64%. For the same molecule, the growth at 5 µM (IGROV-1 [13]) was 9%, the growth at 5 µM (786-0 [14]) was -13% and the growth at 5 µM (PC-3 [15]) was 17%. The growth at 5 µM [16] was 41% and the growth at 50 µM (CCRF-CEM) was 2%.

Reference: ChEMBL document CHEMBL3588757, “Structure-based design, synthesis and biological testing of piperazine-linked bis-epipodophyllotoxin etoposide analogs” (Bioorg Med Chem, 2015)
